FLuc stim CS: FLuc activators, initial screening, artefact control for FLuc-dependent activation tests, biochemical, ATPlite luminescence; ATPlite luciferase biochemical, 10 min; 0 = ATP-free wells, 1 = DMSO control; activation factor at 10 µM; Luciferin 4-monooxygenase (Photinus pyralis), P08659; AID 1027, 2008; 200,000 tested, under 10 active;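 active means luciferase activation factor, scaled between plate controls, of at least 2 with compound at 10 µM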
Target sequence (P08659 whole entry, looked up): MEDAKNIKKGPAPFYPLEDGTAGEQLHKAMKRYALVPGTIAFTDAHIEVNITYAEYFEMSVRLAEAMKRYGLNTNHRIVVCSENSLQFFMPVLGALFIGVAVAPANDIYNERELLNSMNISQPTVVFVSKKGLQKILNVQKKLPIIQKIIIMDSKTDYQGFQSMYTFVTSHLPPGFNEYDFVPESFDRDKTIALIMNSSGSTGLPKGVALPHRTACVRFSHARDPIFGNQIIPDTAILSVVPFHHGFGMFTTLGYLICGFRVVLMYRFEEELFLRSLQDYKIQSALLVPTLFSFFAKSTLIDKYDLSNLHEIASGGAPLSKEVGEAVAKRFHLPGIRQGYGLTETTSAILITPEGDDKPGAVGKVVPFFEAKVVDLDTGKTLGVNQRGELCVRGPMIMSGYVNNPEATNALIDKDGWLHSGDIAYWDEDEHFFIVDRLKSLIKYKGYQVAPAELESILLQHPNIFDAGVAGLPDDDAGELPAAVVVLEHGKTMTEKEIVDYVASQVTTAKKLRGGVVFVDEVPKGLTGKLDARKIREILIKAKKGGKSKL
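System: luciferase plus luciferin reagent, cell-free; medium: PBS as buffer for the ATP substrate; dosing: test compounds dosed from 2 mM stocks in 100% DMSO; timing: 10 min post-reagent at room temperature; measured by: luminescence measurement of luciferase light output; evaluation: luciferase activation, seen as luminescence increase over controls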
STAT1 activator: STAT1 signaling activators, primary screen, cell-based, HTS, luciferase reporter; NIH 3T3 STAT1-luciferase reporter, IFN-gamma, luminescence; 100% = IFN-gamma alone, no compound; activation (% of control), % at 5.5 µM; 200,000 tested, 2.6% active; AID 932, 2007;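 active means activation above the screen-wide mean activation plus 3 SD, cut at about 130% in these data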
Rad51 HR inh: human RAD51 strand exchange inhibitors, primary screen, biochemical, fluorescence; 200,000 tested, 0.085% active; DNA repair protein RAD51 homolog 1 (Homo sapiens), Q06609; AID 1385, 2008; inhibition, % at 10 µM; hRad51 DNA strand exchange, fluorescence dequenching;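 active means inhibition above 40% at the single screening dose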
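Material: Human Rad51 nucleoprotein filaments preassembled on unlabelled ssDNA | Also added: Labelled 47-mer dsDNA for strand exchange | Dosing: Single dose, 10 µM final compound | Schedule: 30-min compound preincubation and 15-min exchange, both room temperature | Technique: Fluorescence dequenching at 485/520 nm | Measure: Percent inhibition relative to plate controls and blanks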
APP 5'UTR act: activators of APP 5'UTR luciferase reporter, primary screen, SH-SY5Y cells | SH-SY5Y APP 5'UTR luciferase reporter, luminescence; zero percent = DMSO vehicle wells | activation, % at 2 µM | 190,000 tested, 1% active | AID 1276, 2008;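 active means activation above a set limit, based on mean plus 3 SD of controls, cut at about 140% in these data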
FLuc inh counter: firefly luciferase enzyme inhibitors, primary screen, artefact control for luciferase-based inhibitor screens, biochemical, luminescence, ATPLite. inhibition, % at 10 µM. 200,000 tested, 1.5% active. AID 1006, 2008. Luciferin 4-monooxygenase (Photinus pyralis), P08659. 10 min;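 active means inhibition above about 50% when tested at 10 µM, limit read from the data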
NF-kB expr up: activators of NF-kB expression in neurons, primary screen, cell-based, HTS. human neuronal cells, NF-kB reporter expression; active compounds read high. fold change at 12.5 µM. 190,000 tested, 1.6% active; in the data active means fold change above about 3.3
STAT1 activ conf: STAT1 signaling activators, confirmation, cell-based, HTS, luciferase reporter. shares compounds with STAT1 activator. NIH 3T3 STAT1-luciferase reporter, IFN-gamma potentiation, luminescence; 100% = IFN-gamma EC80 alone, no compound. activation (% of control), % at 5.7 µM. 1,200 tested, 97% active. AID 1262, 2008;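 active means activation above a set limit carried over from the earlier primary STAT1 screen, cut at about 140% in these data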
NFkB act STAT1ct: NF-kB reporter activators, TNF-alpha stimulated, counter-screen for STAT1 activator project, cell-based, HEK293T, luciferase luminescence | shares compounds with STAT1 activator | activation (% of control), % at 5.7 µM | 1,200 tested, 43% active | 100% = TNF-alpha with vehicle only;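 active means activation above the mean of solvent-only control wells plus 3 SD, set per campaign, cut at about 130% in these data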;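 further: TNF-alpha given at a submaximal dose yielding about 80% of full reporter signal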
STAT3 act 2: STAT3 reporter activation by STAT1 hits, confirmation, counter-screen for STAT1 activator project, U3A cells, luciferase, luminescence | 1,200 tested, 46% active | shares compounds with STAT1 activator | IL-6; cells lack STAT1; 100 = IL-6 alone, no compound effect | activation (% of control), % at 5.7 µM;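 active means activation above the solvent-only control well mean plus 3 SD, set per plate batch, cut at about 110% in these data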;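 further: higher means more STAT3 reporter activation so hits are non-selective activators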
Hits are given with their value; . = inactive; / = no result given. Sampled rows, rich in hits. Any-hit rate of the full collection: about 3.9%.

SMILES	FLuc stim CS	STAT1 activator	Rad51 HR inh	APP 5'UTR act	FLuc inh counter	NF-kB expr up	STAT1 activ conf	NFkB act STAT1ct	STAT3 act 2
Brc1ccc(/C=N/Nc2ccc3ccccc3n2)cc1	.	.	.	.	.	.	/	/	/
CCOC(=O)c1sc2nc3c(cc2c1N)COC(C)(CC)C3 (stereo not drawn)	.	201	.	175	.	7.3	287	146	.
Cc1cccc(C)c1N=Cc1c(O)n(-c2nccs2)c(=O)c2ccccc12	.	.	.	.	.	.	/	/	/
CCS(=O)(=O)N1Cc2ccccc2CC1C(=O)Nc1nc2ccccc2s1 (stereo not drawn)	.	173.5	.	209.6	.	.	230.2	.	119.4
CCCCNC(=O)c1ccccc1NC(=O)CCC	.	.	.	.	.	.	/	/	/
O=C(Nc1ccccc1C(=O)O)c1ccccc1	.	.	.	.	.	.	/	/	/
COc1ccccc1N1CC(C)(C)C(=O)N(C(=O)c2ccc(C)cc2)C1=S	/	/	.	/	/	/	/	/	/
CC1Cc2ccccc2N1c1ncnc2nc[nH]c12 (stereo not drawn)	.	.	.	.	.	.	/	/	/
N#Cc1c(/N=C/N2CCOCC2)sc2c1CCCCC2	.	155	.	.	.	4.9	194	.	126
CC1(C)Cc2nc3sc(C(N)=O)c(N)c3cc2CO1	/	/	.	/	/	/	/	/	/
CCCC(=O)Nc1ccc(NC(=O)c2ccccc2)nc1	/	/	.	/	/	/	/	/	/
Cc1ccc(N2C(=O)C3ON(c4ccccc4)C(CC(C)C)C3C2=O)cc1 (stereo not drawn)	/	/	.	/	/	/	/	/	/
O=C(Nc1ncc(Cc2ccccc2)s1)c1cccs1	.	154	.	194	.	8.4	276	142	122
COc1ccc2cc(-c3nc4ccccc4n3C)c(=O)oc2c1	.	154.7	.	.	.	3.39	168.9	.	117.1
COC(=O)c1ccc(-c2ccc(Cl)cc2)nc1C	.	185.5	/	179.0	50.5	5.94	240.8	135.7	111.0
Cc1cccc(Nc2nc3c(s2)CCCC3)c1	.	164	/	.	.	6.6	208	146	.
Nc1c2c(=O)oc(-c3ccccc3)cc2nn1-c1ccccc1	.	177	/	150	.	3.3	203	.	.
Cc1ccc(NC(=O)COC(=O)c2ccco2)cc1	.	.	.	.	.	.	/	/	/
COC(=O)c1c(-c2ccccc2)csc1NC(=O)c1ccco1	.	174	.	.	.	.	194	135	.
Cn1cccc1C(=O)C(=O)Nc1ccc(F)c(F)c1	.	154	.	139	.	5.2	193	.	.
CCCN(CCC)c1ncnc2c1cnn2-c1ccc(OC)cc1	.	161.7	.	136.8	.	.	249.4	145.1	.
CC1CN(Cc2nnc(-c3ccccc3)o2)CC(C)O1 (stereo not drawn)	.	.	/	.	.	.	/	/	/
Cn1c(C(=O)Nc2ccc3c(c2)OCCO3)cc2sccc21	.	186.4	.	152.4	81.4	9.14	271.9	.	.
O=C(Cc1nnc(NC(=O)Nc2ccc(F)cc2)s1)NCc1ccccc1	/	/	.	/	/	/	/	/	/
CC1=NN(C(=O)c2ccc(C)o2)C(O)(c2ccccc2)C1 (stereo not drawn)	.	159	.	.	.	.	.	.	.
SMILES	FLuc stim CS	STAT1 activator	Rad51 HR inh	APP 5'UTR act	FLuc inh counter	NF-kB expr up	STAT1 activ conf	NFkB act STAT1ct	STAT3 act 2
CC(C)c1ccc(C(=O)N/N=C/c2cccc(Cl)c2Cl)cc1	.	.	.	.	.	.	/	/	/
CC(/C=C/c1ccc(OCc2ccccc2)cc1)=N\O	.	157	.	.	.	.	177	134	112
COc1ccc(Cc2nnc(N/N=C(\C)c3ccccc3)[nH]c2=O)cc1OC	/	/	.	/	/	/	/	/	/
COc1ccc(NC(=O)/C(Cl)=C(/Cl)S(=O)Cc2ccc(Cl)cc2)cn1 (stereo not drawn)	.	292	.	.	.	.	278	.	.
O=C1CN(C(=O)CNCc2ccccc2Cl)c2ccccc2N1	/	/	.	/	/	/	/	/	/
CCOc1ccc(NC(=S)NC(=O)c2c(Cl)cnn2CC)c([N+](=O)[O-])c1	.	.	.	.	.	.	/	/	/
Clc1ccc(OCc2nc(-c3ccncc3)no2)c(Cl)c1	.	174.2	.	143.8	.	5.81	229.8	141.6	115.6
CC(C)COc1cccc(C(=O)NC(=S)NCc2cccnc2)c1	.	.	.	.	.	.	/	/	/
CC(=O)c1sc(NC(=O)c2ccco2)nc1-c1ccccc1	.	.	.	.	.	.	/	/	/
O=C(CN1C(=O)NC2(CCCCCC2)C1=O)c1ccc2c(c1)OCCO2	.	160	.	.	.	.	178	136	126
O=C(Nc1ccc(-c2csc(-c3ccccc3)n2)cc1)c1ccccc1Cl	.	.	.	.	.	.	/	/	/
Cc1cc(C2=NNC(=NCCc3ccccc3)SC2)c(C)n1-c1c(C)n(C)n(-c2ccccc2)c1=O	/	/	.	/	/	/	/	/	/
Cc1ccc(C(=O)Nc2nc3ccccc3s2)s1	.	157	/	157	60	4.2	264	.	.
CCOC(=O)c1cnc2c(-c3ccccc3)cnn2c1C	.	154.3	.	155.0	75.4	7.26	198.1	134.7	.
COc1cccc(NC(=O)c2cccc(C)c2[N+](=O)[O-])c1	.	.	.	.	.	.	/	/	/
CCOCCCn1c(=S)[nH]c2cc(C(=O)NCC(OC)OC)ccc2c1=O	.	.	.	.	.	.	/	/	/
Cc1ccc(-c2nc3cc(N)ccc3o2)c(C)c1	.	154	.	.	78	4.9	233	.	.
COC(=O)c1ccc(/C=C(\C#N)c2ccccn2)cc1	.	204	.	148	73	7	225	158	.
COc1ccc2c(c1)Cc1sc(NC(=O)c3ccco3)nc1-2	.	189	.	186	.	3.9	199	147	.
